Active and inactive are the calls of the source. The rule behind the calls is not given here.
What was measured:
HeLa = experiment: Inhibition of HIV1 Rev expressed in human HeLa cells co-expressing firefly luciferase reporter gene assessed as inhibition of firefly luciferase expression after 24 hrs; format: cell-based; conditions: Human immunodeficiency virus 1
Outline: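 HeLa line with an integrated Rev-dependent Renilla luciferase reporter, plus firefly luciferase and HIV-1 IIIB Rev under Tet-Off control. Doxycycline was removed to induce expression alongside compound at various concentrations. Cells were plated at 2 × 10^4/well in triplicate.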

[1] = Inhibition of HIV1 Rev expressed in african green monkey 5BD.1 cells assessed as inhibition of p24 antigen treated for 16 hrs after washout with medium again readded for 24 hrs by ELISA
[2] = Cytotoxicity against african green monkey 5BD.1 cells after 2 days by MTS assay; format: cell-based; conditions: chlorocebus aethiops, read-out: TC50
Outline: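 5BD.1 cells (COS-derived, Rev-dependent Gag-Pol particle producers; 20,000/well) were given compound at 0.1–30 μM for 16 h, then refreshed with compound for 24 h more. Cells were collected at 40 h for the MTS proliferation assay, with formazan read at 492 nm versus untreated cells. TC50 was by curve fit.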

[3] = Cytotoxicity against human MT4 cells after 5 days by MTS assay; format: cell-based; conditions: read-out: TC50
Outline: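 MT-4 T cells were incubated with compound for 5 days. Toxicity was by MTS tetrazolium reduction, with formazan absorbance at 492 nm compared with cells given no compound.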

[4] = Inhibition of HIV1 Rev expressed in human HeLa cells co-expressing renilla luciferase reporter gene assessed as inhibition of renilla luciferase expression after 24 hrs; format: cell-based; conditions: Human immunodeficiency virus 1, HeLa
Outline: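 HeLa line with stably integrated Rev-dependent Renilla luciferase reporter (CMV promoter) plus bicistronic firefly luciferase/HIV-1 IIIB rev construct under Tet-Off; doxycycline withdrawn to induce Rev and both luciferases while compound added at various concentrations.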

[5] = system: Human immunodeficiency virus 1; experiment: Antiviral activity against HIV1 infected in TNFalpha-stimulated human U1 cells assessed as inhibition of Nef synthesis at 5 uM after 24 hrs by Western blotting; format: functional, organism-based
Outline: (§1)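 U1 cells carrying integrated provirus were induced with TNF-α and given compound (5 or 10 μM). After 24 h, cells were harvested and analysed by Western blot for p24, Pr55gag and Nef using p24- and Nef-specific monoclonal antibodies.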

[6] = system: Human immunodeficiency virus 1; experiment: Antiviral activity against HIV1 NL4-3 infected in human SupT1 cells assessed as inhibition of viral growth at 0.8 uM after 30 days by p24 ELISA; format: functional, organism-based; conditions: SUP-T1
Outline: (§2)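 SupT1 cells (5 × 10^6) were Polybrene-treated and infected with NL4-3 (50 ng p24 equivalents), then washed. They were cultured in RPMI/10% FCS with compound at fixed levels (0.8 and 8 μM, or 1 and 10 μM) or none. Cultures were split every 3 days with fresh compound-containing medium for 30–31 days. Supernatant p24 was measured by ELISA.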

[7] = system: Human immunodeficiency virus 1; experiment: Antiviral activity against HIV1 NL4-3 infected in human 293T cells assessed as inhibition of p24 synthesis at 8 uM after 24 hrs by Western blotting
[8] = system: Human immunodeficiency virus 1; experiment: Antiviral activity against HIV1 NL4-3 infected in human SupT1 cells assessed as inhibition of viral growth at 8 uM after 30 days by p24 ELISA; format: functional, organism-based; conditions: SUP-T1; outline: as §2
[9] = Inhibition of Mason-Pfizer monkey virus […]constitutive transport element-mediated p24 antigen production expressed in human HEK 293T cells after 72 hrs
[10] = system: Human immunodeficiency virus 1; experiment: Antiviral activity against HIV1 NL4-3 infected in human 293T cells assessed as inhibition of Nef synthesis at 8 uM after 24 hrs by Western blotting
[11] = system: Human immunodeficiency virus 1; experiment: Inhibition of HIV1 Rev-radiolabeled Rev response element interaction at up to 100 uM after 10 mins by electrophoretic mobility shift assay
Outline: (§3)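 A 234-bp RRE RNA was transcribed with [32P]UTP and T7 polymerase, then refolded (80°C 3 min, slow cooling). RRE (0.5 ng) was incubated with bacterial Rev (38 ng) in HEPES-KOH pH 7.8, 200 mM KCl, 4 mM MgCl2, glycerol with compound (up to 100 μM) on ice for 10 min. Complexes were resolved by PAGE and read by phosphorimager.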

[12] = system: Human immunodeficiency virus 1; experiment: Antiviral activity against HIV1 infected in TNFalpha-stimulated human U1 cells assessed as inhibition of p24 synthesis at 5 uM after 24 hrs by Western blotting; format: functional, organism-based; outline: as §1
[13] = system: Human immunodeficiency virus 1; experiment: Antiviral activity against HIV1 infected in TNFalpha-stimulated human U1 cells assessed as inhibition of Pr55gag synthesis at 5 uM after 24 hrs by Western blotting; format: functional, organism-based; outline: as §1
[14] = system: Human immunodeficiency virus 1; experiment: Antiviral activity against HIV1 infected in TNFalpha-stimulated human U1 cells assessed as inhibition of viral replication after 72 hrs; format: functional, organism-based; conditions: for EC50: Human immunodeficiency virus 1, U1, 72 h
Outline: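 U1 cells (50,000/ml, RPMI/10% FCS) were induced with 5 ng/ml TNF-α and given compound at the same time over a six-point range from 0 to 11.9 or 25.1 μM, for 3 days. Supernatant reverse transcriptase activity was read. Cell toxicity was by MTS reduction (formazan at 492 nm) relative to untreated cells. Values were interpolated between bracketing points.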

[15] = system: Human immunodeficiency virus 1; experiment: Antiviral activity against HIV1 Brazilian isolate 93BR021 infected in PHA-stimulated human PBMC assessed as inhibition of viral replication after 7 days; format: functional, organism-based; conditions: Human immunodeficiency virus 1, Brazilian isolate 93BR021, 168 h
Outline: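 PHA-stimulated (4 μg/ml, 48–72 h) PBMCs pooled from at least two donors, kept in 20 U/ml IL-2, 5 × 10^4 cells/well. Infected with primary isolate 93BR021 (CCR5-tropic, subtype B) at MOI ≈0.1 with nine compound concentrations, triplicate wells, for 7 days. Supernatant reverse transcriptase activity was read, then cell MTS toxicity. EC50 was interpolated between bracketing points.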

U1 = experiment: Cytotoxicity against human U1 cells after 3 days by MTS assay; format: cell-based; conditions: u1, 72 h
HEK-293T = experiment: Inhibition of HIV1 Rev-Rev response element-mediated p24 antigen production expressed in human HEK 293T cells after 72 hrs; conditions: Human immunodeficiency virus 1
[16] = as above; conditions: Human immunodeficiency virus 1, HEK-293T
[17] = system: Human immunodeficiency virus 1; experiment: Antiviral activity against HIV1 infected in TNFalpha-stimulated human U1 cells assessed as inhibition of p24 synthesis at 10 uM after 24 hrs by Western blotting; format: functional, organism-based; outline: as §1
[18] = system: Human immunodeficiency virus 1; experiment: Antiviral activity against HIV1 NL4-3 infected in human 293T cells assessed as inhibition of Nef synthesis at 10 uM after 24 hrs by Western blotting
[19] = system: Human immunodeficiency virus 1; experiment: Antiviral activity against HIV1 infected in TNFalpha-stimulated human U1 cells assessed as inhibition of Pr55gag synthesis at 10 uM after 24 hrs by Western blotting; format: functional, organism-based; outline: as §1
[20] = system: Human immunodeficiency virus 1; experiment: Antiviral activity against HIV1 NL4-3 infected in human 293T cells assessed as inhibition of p24 synthesis at 10 uM after 24 hrs by Western blotting
[21] = system: Human immunodeficiency virus 1; experiment: Antiviral activity against HIV1 NL4-3 infected in human SupT1 cells assessed as inhibition of viral growth at 10 uM after 30 days by p24 ELISA; format: functional, organism-based; conditions: SUP-T1; outline: as §2
[22] = system: Human immunodeficiency virus 1; experiment: Antiviral activity against HIV1 NL4-3 infected in human SupT1 cells assessed as inhibition of viral growth at 1 uM after 30 days by p24 ELISA; format: functional, organism-based; conditions: SUP-T1; outline: as §2
[23] = system: Human immunodeficiency virus 1; experiment: Antiviral activity against HIV1 infected in TNFalpha-stimulated human U1 cells assessed as inhibition of Nef synthesis at 10 uM after 24 hrs by Western blotting; format: functional, organism-based; outline: as §1
[24] = system: Human immunodeficiency virus 1; experiment: Inhibition of HIV1 Rev-radiolabeled Rev response element interaction after 10 mins by electrophoretic mobility shift assay; outline: as §3

CC(=O)Nc1cccc2n[se]nc12
TC50 (HeLa): 51.6 µM | EC50 [1]: 10 µM | CC50 at 48 h [2]: > 30 µM | CC50 at 120 h [3]: > 100 µM | EC50 [4]: 8.99 µM

Fc1ccc(Nc2ncnc3ccccc23)cc1Cl
TC50 (HeLa): > 40.8 µM | EC50 [1]: 3 µM | CC50 at 48 h [2]: > 30 µM | EC50 [4]: 8.98 µM

CCOC(=O)c1c(N)ncn1-c1ccccc1
TC50 (HeLa): 33 µM | EC50 [1]: 30 µM | CC50 at 48 h [2]: > 30 µM | CC50 at 120 h [3]: > 100 µM | EC50 [4]: 11 µM

COc1ccc2nc(C(F)(F)F)c(C#N)c(N)c2c1
Activity [5]: inactive | Activity [6]: Active | TC50 (HeLa): 17.2 µM | Activity [7]: Active | Activity [8]: Active | EC50 [9]: > 15 µM | Activity [10]: inactive | inhibition [11]: inactive | Activity [12]: Active | EC50 [1]: 2.5 µM | Activity [13]: Active | Activity [14]: Dose-dependent effect | EC50 [14]: < 0.25 µM | EC50 [15]: 0.63 µM | CC50 at 48 h [2]: > 30 µM | Activity (U1): Toxic | CC50 at 120 h [3]: 28 µM | EC50 [4]: 2.24 µM | inhibition (HEK-293T): Dose-dependent effect | EC50 [16]: 1.9 µM

CS(=O)(=O)c1ncc(-c2ccc(Br)cc2)cn1
TC50 (HeLa): 30.9 µM | EC50 [1]: 0.2 µM | CC50 at 48 h [2]: > 30 µM | CC50 at 120 h [3]: 10 µM | EC50 [4]: 7.48 µM

Cc1ccc(NC(=O)c2sc(Cl)nc2C(F)(F)F)cc1
TC50 (HeLa): > 39.5 µM | EC50 [1]: 1.9 µM | CC50 at 48 h [2]: 25 µM | CC50 at 120 h [3]: 18 µM | EC50 [4]: 9.73 µM

COc1ccc2cc3c(N)n[nH]c3nc2c1
TC50 (HeLa): 8.41 µM | EC50 [1]: 0.9 µM | CC50 at 48 h [2]: > 30 µM | CC50 at 120 h [3]: 20 µM | EC50 [4]: 0.48 µM

COc1cccc(NC(=O)c2cc(Cl)nnc2Cl)c1
TC50 (HeLa): 18.5 µM | EC50 [1]: 4.9 µM | CC50 at 48 h [2]: > 30 µM | CC50 at 120 h [3]: 50 µM | EC50 [4]: 8 µM

CCC(=C/[C@H](C)C/C=C/C(C)=C/[C@@H](C)C(=O)[C@@H](C)[C@H](O)[C@@H](C)C/C(C)=C/C(=O)O)/C=C/[C@@H]1OC(=O)C=C[C@@H]1C [LEPTOMYCIN B]
TC50 (HeLa): 0.02 µM | EC50 [4]: 0.00822 µM

O=c1c2ccccc2n2nnc3ccc(NCCCN4CCN(CCCNc5ccc6nnn7c8ccccc8c(=O)c5c67)CC4)c1c32 [TEMACRAZINE]
EC50 [14]: 2 µM

Cc1cn([C@H]2C[C@H](N=[N+]=[N-])[C@@H](CO)O2)c(=O)[nH]c1=O [ZIDOVUDINE]
EC50 [15]: 2.47 µM

CCc1c(C)nc2sc(C(N)=O)c(N)c2c1C
TC50 (HeLa): > 37.6 µM | Activity [17]: Active | Activity [18]: inactive | EC50 [9]: > 15 µM | Activity [19]: Active | inhibition [11]: inactive | EC50 [1]: 0.9 µM | Activity [14]: Dose-dependent effect | EC50 [14]: 0.4 µM | EC50 [15]: 0.29 µM | Activity [20]: Active | CC50 at 48 h [2]: > 30 µM | CC50 at 120 h [3]: 32 µM | EC50 [4]: 1.07 µM | Activity [21]: Active | inhibition (HEK-293T): Dose-dependent effect | EC50 [16]: 3.8 µM | Activity [22]: Active | Activity [23]: inactive

COC(=O)c1c(N)ncn1-c1ccc(C)cc1
TC50 (HeLa): > 41.8 µM | EC50 [1]: 22 µM | CC50 at 48 h [2]: > 30 µM | CC50 at 120 h [3]: > 100 µM | EC50 [4]: 11.2 µM

NC[C@@H]1O[C@H](O[C@H]2[C@@H](O)[C@H](O[C@@H]3[C@@H](O)[C@H](N)C[C@H](N)[C@H]3O[C@H]3O[C@H](CN)[C@@H](O)[C@H](O)[C@H]3N)O[C@@H]2CO)[C@H](N)[C@@H](O)[C@@H]1O
inhibition [24]: Active

CCc1c(C(=O)Nc2ccccc2)c(C)nc2sc(C(N)=O)c(N)c12
TC50 (HeLa): 7.91 µM | EC50 [1]: 3 µM | CC50 at 48 h [2]: > 30 µM | CC50 at 120 h [3]: > 100 µM | EC50 [4]: 2.42 µM
